Test results: publication PMC9302689 (British Journal of Clinical Pharmacology, 2022)

Tested on: healthy male subjects
Assay: Pharmaco-EEG
Assay type: in vivo, human
Conditions: 12-hour post-dose period
Outline: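 Continuous EEG was recorded from 21 electrodes placed by the 10–20 system, with mastoid electrodes replacing the earlobe ones. Recordings followed IPEG guidelines, twice pre-dose and at 0.5–10 h post-dose. Power spectra for Fz-Cz and Pz-O derivations were split into bands to give total band power (μV). Values were ln-transformed, analysed by MMRM over 12 h against pooled placebo, and back-transformed.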

CN1CCC23CCCCC2C1Cc1ccc(C(N)=O)cc13 (stereo not drawn) [ALKS 7119, (9α, 13α)‐17‐methylmorphinan‐3‐carboxamide]
Theta-power Pz-Oz, LSM CFB (75 mg single oral dose): 0.12 Hz
Theta-power Pz-Oz, estimate of difference compared to placebo (75 mg single oral dose): 0.05 [−0.20, 0.28] P = .69 Hz
Alpha-power Fz-Cz, LSM CFB (100 mg single oral dose): 0.06 Hz
Alpha-power Pz-Oz, LSM CFB (100 mg single oral dose): 0.12 Hz
Alpha-power Pz-Oz, estimate of difference compared to placebo (100 mg single oral dose): 0.02 [−0.23, 0.28] P = .85 Hz
Beta-power Fz-Cz, LSM CFB (100 mg single oral dose): 0.08 Hz
Beta-power Fz-Cz, estimate of difference compared to placebo (100 mg single oral dose): −0.03 [−0.25, 0.19] P = .77 Hz
Beta-power Pz-Oz, LSM CFB (100 mg single oral dose): 0.25 Hz
Beta-power Pz-Oz, estimate of difference compared to placebo (100 mg single oral dose): 0.12 [−0.07, 0.32] P = .22 Hz
Delta-power Fz-Cz, LSM CFB (100 mg single oral dose): −0.03 Hz
Delta-power Fz-Cz, estimate of difference compared to placebo (100 mg single oral dose): −0.13 [−0.34, 0.08] P = .22 Hz
Delta-power Pz-Oz, LSM CFB (100 mg single oral dose): 0.08 Hz
Delta-power Pz-Oz, estimate of difference compared to placebo (100 mg single oral dose): 0.02 [−0.21, 0.25] P = .89 Hz
Gamma-power Fz-Cz, LSM CFB (100 mg single oral dose): 0.1 Hz
Gamma-power Fz-Cz, estimate of difference compared to placebo (100 mg single oral dose): <−0.01 [−0.20, 0.21] P = .99 Hz
Gamma-power Pz-Oz, LSM CFB (100 mg single oral dose): 0.27 Hz
Gamma-power Pz-Oz, estimate of difference compared to placebo (100 mg single oral dose): 0.06 [−0.19, 0.32] P = .63 Hz
Theta-power Fz-Cz, LSM CFB (100 mg single oral dose): 0.03 Hz
Theta-power Fz-Cz, estimate of difference compared to placebo (100 mg single oral dose): −0.04 [−0.27, 0.19] P = .72 Hz
Theta-power Pz-Oz, LSM CFB (100 mg single oral dose): 0.14 Hz
Theta-power Pz-Oz, estimate of difference compared to placebo (100 mg single oral dose): 0.08 [−0.16, 0.30] P = .56 Hz
Alpha-power Fz-Cz, LSM CFB (125 mg single oral dose): 0.05 Hz
Alpha-power Fz-Cz, estimate of difference compared to placebo (125 mg single oral dose): −0.17 [−1.24,‐.89] P = .75 Hz
Alpha-power Pz-Oz, LSM CFB (125 mg single oral dose): 0.11 Hz
Alpha-power Pz-Oz, estimate of difference compared to placebo (125 mg single oral dose): 0.01 [−0.25, 0.27] P = .93 Hz
Beta-power Fz-Cz, LSM CFB (125 mg single oral dose): 0.12 Hz
Beta-power Fz-Cz, estimate of difference compared to placebo (125 mg single oral dose): 0.01 [−0.21, 0.23] P = .93 Hz
Beta-power Pz-Oz, LSM CFB (125 mg single oral dose): 0.14 Hz
Beta-power Pz-Oz, estimate of difference compared to placebo (125 mg single oral dose): 0.02 [−0.18, 0.22] P = .87 Hz
Delta-power Fz-Cz, LSM CFB (125 mg single oral dose): 0.09 Hz
Delta-power Fz-Cz, estimate of difference compared to placebo (125 mg single oral dose): −0.01 [0.22, 0.20] P = .90 Hz
Delta-power Pz-Oz, LSM CFB (125 mg single oral dose): 0.22 Hz
Delta-power Pz-Oz, estimate of difference compared to placebo (125 mg single oral dose): 0.15 [−0.08, 0.39] P = .19 Hz
Gamma-power Fz-Cz, LSM CFB (125 mg single oral dose): 0.12 Hz
Gamma-power Fz-Cz, estimate of difference compared to placebo (125 mg single oral dose): 0.02 [−0.18, 0.22] P = .85 Hz
Gamma-power Pz-Oz, LSM CFB (125 mg single oral dose): 0.12 Hz
Gamma-power Pz-Oz, estimate of difference compared to placebo (125 mg single oral dose): −0.09 [−0.35, 0.17] P = .49 Hz
Theta-power Fz-Cz, LSM CFB (125 mg single oral dose): 0.1 Hz
Theta-power Fz-Cz, estimate of difference compared to placebo (125 mg single oral dose): 0.03 [−0.20, 0.25] P = .82 Hz
Theta-power Pz-Oz, LSM CFB (125 mg single oral dose): 0.15 Hz
Theta-power Pz-Oz, estimate of difference compared to placebo (125 mg single oral dose): 0.08 [−0.15, 0.31] P = .50 Hz
Alpha-power Fz-Cz, LSM CFB (150 mg single oral dose): 0.15 Hz
Alpha-power Pz-Oz, LSM CFB (150 mg single oral dose): −0.07 Hz
Alpha-power Pz-Oz, estimate of difference compared to placebo (150 mg single oral dose): −0.17 [−0.43, 0.09] P = .19 Hz
Beta-power Fz-Cz, LSM CFB (150 mg single oral dose): 0.11 Hz
Beta-power Fz-Cz, estimate of difference compared to placebo (150 mg single oral dose): −0.01 [−0.22, 0.22] P = .97 Hz
Beta-power Pz-Oz, LSM CFB (150 mg single oral dose): −0.07 Hz
Beta-power Pz-Oz, estimate of difference compared to placebo (150 mg single oral dose): −0.19 [−0.39, 0.01] P = .06 Hz
Delta-power Fz-Cz, LSM CFB (150 mg single oral dose): −0.08 Hz
Delta-power Fz-Cz, estimate of difference compared to placebo (150 mg single oral dose): −0.19 [−0.41, 0.03] P = .08 Hz
Delta-power Pz-Oz, LSM CFB (150 mg single oral dose): 0.02 Hz
Delta-power Pz-Oz, estimate of difference compared to placebo (150 mg single oral dose): −0.04 [−0.27, 0.19] P = .71 Hz
Gamma-power Fz-Cz, LSM CFB (150 mg single oral dose): 0.14 Hz
Gamma-power Fz-Cz, estimate of difference compared to placebo (150 mg single oral dose): 0.04 [−0.16, 0.24] P = .71 Hz
Gamma-power Pz-Oz, LSM CFB (150 mg single oral dose): 0.09 Hz
Gamma-power Pz-Oz, estimate of difference compared to placebo (150 mg single oral dose): −0.12 [−0.37, 0.14] P = .37 Hz
Theta-power Fz-Cz, LSM CFB (150 mg single oral dose): 0 Hz
Theta-power Fz-Cz, estimate of difference compared to placebo (150 mg single oral dose): −0.07 [−0.31, 0.16] P = .54 Hz
Theta-power Pz-Oz, LSM CFB (150 mg single oral dose): 0 Hz
Theta-power Pz-Oz, estimate of difference compared to placebo (150 mg single oral dose): −0.07 [−0.31, 0.16] P = .53 Hz
Alpha-power Fz-Cz, LSM CFB (175 mg single oral dose): 0.02 Hz
Alpha-power Fz-Cz, estimate of difference compared to placebo (175 mg single oral dose): −0.15 [−1.19, 0.9] P = .78 Hz
Alpha-power Pz-Oz, LSM CFB (175 mg single oral dose): −0.02 Hz
Alpha-power Pz-Oz, estimate of difference compared to placebo (175 mg single oral dose): −0.12 [−0.37, 0.14] P = .36 Hz
Beta-power Fz-Cz, LSM CFB (175 mg single oral dose): 0.08 Hz
Beta-power Fz-Cz, estimate of difference compared to placebo (175 mg single oral dose): −0.04 [−0.26, 0.18] P = .73 Hz
Beta-power Pz-Oz, LSM CFB (175 mg single oral dose): 0.01 Hz
Beta-power Pz-Oz, estimate of difference compared to placebo (175 mg single oral dose): −0.12 [−0.32, 0.08] P = .24 Hz
Delta-power Fz-Cz, LSM CFB (175 mg single oral dose): 0.09 Hz
Delta-power Fz-Cz, estimate of difference compared to placebo (175 mg single oral dose): −0.01 [−0.23, 0.20] P = .91 Hz
Delta-power Pz-Oz, LSM CFB (175 mg single oral dose): −0.07 Hz
Delta-power Pz-Oz, estimate of difference compared to placebo (175 mg single oral dose): −0.13 [−0.36, 0.11] P = .26 Hz
Gamma-power Fz-Cz, LSM CFB (175 mg single oral dose): 0.16 Hz
Gamma-power Fz-Cz, estimate of difference compared to placebo (175 mg single oral dose): 0.06 [−0.14, 0.26] P = .57 Hz
Gamma-power Pz-Oz, LSM CFB (175 mg single oral dose): 0.03 Hz
Gamma-power Pz-Oz, estimate of difference compared to placebo (175 mg single oral dose): −0.18 [−0.43, 0.08] P = .17 Hz
Theta-power Fz-Cz, LSM CFB (175 mg single oral dose): 0.08 Hz
Theta-power Pz-Oz, LSM CFB (175 mg single oral dose): −0.07 Hz
Theta-power Pz-Oz, estimate of difference compared to placebo (175 mg single oral dose): −0.14 [−0.37, 0.10] P = .25 Hz
Alpha-power Fz-Cz, LSM CFB (200 mg single oral dose): 0.01 Hz
Alpha-power Fz-Cz, estimate of difference compared to placebo (200 mg single oral dose): −0.28 [−1.39, 0.82] P = .61 Hz
Alpha-power Pz-Oz, LSM CFB (200 mg single oral dose): 0.24 Hz
Alpha-power Pz-Oz, estimate of difference compared to placebo (200 mg single oral dose): 0.14 [−0.11, 0.40] P = .27 Hz
Beta-power Fz-Cz, LSM CFB (200 mg single oral dose): 0.07 Hz
Beta-power Fz-Cz, estimate of difference compared to placebo (200 mg single oral dose): −0.05 [−0.27, 0.17] P = .67 Hz
Beta-power Pz-Oz, LSM CFB (200 mg single oral dose): 0.2 Hz
Beta-power Pz-Oz, estimate of difference compared to placebo (200 mg single oral dose): 0.07 [−0.12, 0.27] P = .46 Hz
Delta-power Fz-Cz, LSM CFB (200 mg single oral dose): 0.02 Hz
Delta-power Fz-Cz, estimate of difference compared to placebo (200 mg single oral dose): −0.08 [−0.29, 0.13] P = .45 Hz
Delta-power Pz-Oz, LSM CFB (200 mg single oral dose): 0.26 Hz
Delta-power Pz-Oz, estimate of difference compared to placebo (200 mg single oral dose): 0.20 [−0.04, 0.43] P = .10 Hz
Gamma-power Fz-Cz, LSM CFB (200 mg single oral dose): 0.21 Hz
Gamma-power Fz-Cz, estimate of difference compared to placebo (200 mg single oral dose): 0.11 [−0.09, 0.31] P = .29 Hz
Gamma-power Pz-Oz, LSM CFB (200 mg single oral dose): 0.31 Hz
Gamma-power Pz-Oz, estimate of difference compared to placebo (200 mg single oral dose): 0.11 [−0.15, 0.36] P = .40 Hz
Theta-power Fz-Cz, LSM CFB (200 mg single oral dose): 0.07 Hz
Theta-power Pz-Oz, LSM CFB (200 mg single oral dose): 0.25 Hz
Theta-power Pz-Oz, estimate of difference compared to placebo (200 mg single oral dose): 0.18 [−0.05, 0.41] P = .13 Hz
